The values that follow come from ChEMBL document CHEMBL4371006, “Discovery of N-[4-(Quinolin-4-yloxy)phenyl]benzenesulfonamides as Novel AXL Kinase Inhibitors” (J Med Chem, 2018).

Data set [1] addresses Serine/threonine-protein kinase MARK2 (Homo sapiens, UniProt Q7KZI7). Description: Binding affinity to MARK2 in SILAC-labeled human MDA-MB-231 cells lysate by mass spectrometry based kinAffinity assay. In kind it is subcellular. A digest of the protocol: (§1)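 Chemical proteomics: MDA-MB-231 lysate bound to matrix of immobilized broad kinase inhibitors at several densities (BC50), then competed with increasing free compound (CC50); proteins quantified by mass spectrometry, Kd via Cheng-Prusoff. Two competition formats run in parallel to check equilibrium.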

Data set [2] concerns the target Tyrosine-protein kinase Lyn (Homo sapiens, UniProt P07948). The data set is described as follows: Binding affinity to LYN in SILAC-labeled human MDA-MB-231 cells lysate by mass spectrometry based kinAffinity assay. In kind it is subcellular. Summed up: as §1
The target in data set [3] is Receptor-interacting serine/threonine-protein kinase 2 (Homo sapiens, UniProt O43353). Description: Binding affinity to RIPK2 in SILAC-labeled human MDA-MB-231 cells lysate by mass spectrometry based kinAffinity assay. In kind it is subcellular. A digest of the protocol: (§2)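 MDA-MB-231 lysate applied to KinAffinity matrix of immobilized broadband kinase inhibitors at graded densities to obtain BC50 per target. Competition then run with increasing free compound to give CC50; Kd derived by Cheng-Prusoff. Two competition experiments in parallel to check equilibrium, one with lysate pre-incubated with compound before adding matrix. Quantitation by mass spectrometry.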

Data set [4] deals with Tyrosine-protein kinase Fyn (Homo sapiens, UniProt P06241). Description: Binding affinity to FYN in SILAC-labeled human MDA-MB-231 cells lysate by mass spectrometry based kinAffinity assay. In kind it is subcellular. A digest of the protocol: as §1
The next data set concerns the target Aurora kinase B (Homo sapiens, UniProt Q96GD4). The data set is described as follows: Binding affinity to AURKB in SILAC-labeled human MDA-MB-231 cells lysate by mass spectrometry based kinAffinity assay. The class given is subcellular. Summed up:
as §1

Data set [5] deals with Tyrosine-protein kinase ABL2 (Homo sapiens, UniProt P42684). The data set is described as follows: Binding affinity to ABL2 in SILAC-labeled human MDA-MB-231 cells lysate by mass spectrometry based kinAffinity assay. The class given is subcellular. A digest of the protocol:
as §1

The next data set addresses LIM domain kinase 1 (Homo sapiens, UniProt P53667). The data set is described as follows: Binding affinity to LIMK1 in SILAC-labeled human MDA-MB-231 cells lysate by mass spectrometry based kinAffinity assay. The class given is subcellular. Summed up: as §1
For data set [6], the target named is Tyrosine-protein kinase Fer (Homo sapiens, UniProt P16591). The data set is described as follows: Binding affinity to FER in SILAC-labeled human MDA-MB-231 cells lysate by mass spectrometry based kinAffinity assay. In kind it is subcellular. A digest of the protocol: as §1
Data set [7] has as its target Serine/threonine-protein kinase/endoribonuclease IRE1 (Homo sapiens, UniProt O75460). The data set is described as follows: Binding affinity to IRE1 in SILAC-labeled human MDA-MB-231 cells lysate by mass spectrometry based kinAffinity assay. In kind it is subcellular. Summed up: as §1
The target of data set [8] is 5'-AMP-activated protein kinase subunit gamma-1 (Homo sapiens, UniProt P54619). Description: Binding affinity to PRKAG1 in SILAC-labeled human MDA-MB-231 cells lysate by mass spectrometry based kinAffinity assay. The class given is subcellular. A digest of the protocol:
as §2

In data set [9] the target is 5'-AMP-activated protein kinase subunit gamma-2 (Homo sapiens, UniProt Q9UGJ0). The data set is described as follows: Binding affinity to PRKAG2 in SILAC-labeled human MDA-MB-231 cells lysate by mass spectrometry based kinAffinity assay. The class given is subcellular. A digest of the protocol:
as §2

The target in data set [10] is 5'-AMP-activated protein kinase subunit beta-1 (Homo sapiens, UniProt Q9Y478). Description: Binding affinity to PRKAB1 in SILAC-labeled human MDA-MB-231 cells lysate by mass spectrometry based kinAffinity assay. In kind it is subcellular. Summed up:
as §2

The target in the next data set is TGF-beta receptor type-2 (Homo sapiens, UniProt P37173). Description: Binding affinity to TGFBR2 in SILAC-labeled human MDA-MB-231 cells lysate by mass spectrometry based kinAffinity assay. In kind it is subcellular. A digest of the protocol: as §2
Data set [11] deals with Mitogen-activated protein kinase kinase kinase kinase 3 (Homo sapiens, UniProt Q8IVH8). The data set is described as follows: Binding affinity to MAP4K3 in SILAC-labeled human MDA-MB-231 cells lysate by mass spectrometry based kinAffinity assay. In kind it is subcellular. Summed up:
as §1

The target in data set [12] is Serine/threonine-protein kinase ULK3 (Homo sapiens, UniProt Q6PHR2). Description: Binding affinity to ULK3 in SILAC-labeled human MDA-MB-231 cells lysate by mass spectrometry based kinAffinity assay. The class given is subcellular. Summed up: as §2
Data set [13] deals with TRAF family member-associated NF-kappa-B activator (Homo sapiens, UniProt Q92844). Description: Binding affinity to TANK in SILAC-labeled human MDA-MB-231 cells lysate by mass spectrometry based kinAffinity assay. The class given is subcellular. Summed up: as §2
Data set [14] deals with Mitogen-activated protein kinase kinase kinase 2 (Homo sapiens, UniProt Q9Y2U5). The data set is described as follows: Binding affinity to MAP3K2 in SILAC-labeled human MDA-MB-231 cells lysate by mass spectrometry based kinAffinity assay. The class given is subcellular. Summed up: as §1
The next data set has as its target Focal adhesion kinase 1 (Homo sapiens, UniProt Q05397). The data set is described as follows: Binding affinity to FAK in SILAC-labeled human MDA-MB-231 cells lysate by mass spectrometry based kinAffinity assay. The class given is subcellular. A digest of the protocol:
as §1

Data set [15] is described as follows: Solubility of the compound […] after 24 hrs by UV-based HPLC analysis. The class given is physicochemical. Particulars: DMSO. Summed up: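 Solubility in water: DMSO stock aliquots diluted into water, shaken 24 h at room temperature, filtered through 0.45 µm nylon, then quantified by HPLC-UV with a C18 column and 70% ACN. Run in triplicate.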
Data set [16] in a line: Efflux ratio of apparent permeability from basolateral to apical side over apical to basolateral side in human Caco2 cells at 10 uM after 2 hrs by LC-MS/MS analysis. The class given is ADME, cell-based. The following applies: Caco-2. Summed up: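 Caco-2 monolayers differentiated 3 weeks, integrity checked by Lucifer yellow transport. Compound at 10 µM for 2 h; apical transport buffer (glucose, 10 mM HEPES, HBSS, pH 6.5, 100 µM Lucifer yellow), basolateral buffer pH 7.4. Papp = (dQ/dt)/C0A; efflux ratio = Papp(B→A)/Papp(A→B).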
A general note: Caco-2 monolayers are a common model of the intestinal barrier.

A short description of data set [17]: Intrinsic clearance in mouse liver microsomes at 5 uM after 60 mins in presence of NADPH by LC-MS/MS analysis. The class given is ADME, Microsome. Particulars: read-out: CLH. Summed up: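 Compound at 5 µM with 1 mg/mL human or mouse liver microsomes plus an NADPH-regenerating system, in 100 mM potassium phosphate at 37°C. Reactions were stopped with acetonitrile at sampling times. Percent remaining versus time 0 was measured by HPLC, in duplicate.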

A short description of data set [18]: Stability in human plasma assessed as parent compound remaining. The class given is ADME, cell-free.
Data set [19] in a line: Stability in mouse plasma assessed as parent compound remaining. In kind it is ADME, cell-free.
Data set [20] can be described thus: AUC (0 to tz) in mouse at 1 to 2 mg/kg, iv by LC/MS/MS analysis. The class given is ADME, organism-based. Particulars: in vivo. A digest of the protocol:
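Male ICR mice (27 ± 5 g, n = 3) dosed iv via tail vein at 2 or 1 mg/kg in 30% PEG400/5% ethanol in water. Jugular blood (0.3 mL, heparin) sampled at set times over 24 h or more; plasma separated, acetonitrile-precipitated, drug quantified by LC/MS/MS; parameters from noncompartmental-type software estimation.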

Data set [21] in a line: Initial plasma concentration in mouse at 1 to 2 mg/kg, iv by LC/MS/MS analysis. In kind it is ADME, organism-based. Summed up: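 Male ICR mice (n = 3) dosed iv via the tail vein at 2 or 1 mg/kg in 30% PEG400 and 5% ethanol in water. Jugular blood was collected into heparin and the plasma separated. Plasma levels were measured by LC/MS/MS after acetonitrile precipitation, and parameters were derived by noncompartmental software.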

Data set [22] can be described thus: Apparent half-life of the terminal disposition phase in mouse at 3 mg/kg, iv by LC/MS/MS analysis. Particulars: in vivo, read-out: t1/2 lambda z (converted).

Structures are written as SMILES. Converted amounts (≈) assume the structure as drawn.

5'-AMP-activated protein kinase subunit beta-1, sequence (Q9Y478 whole entry): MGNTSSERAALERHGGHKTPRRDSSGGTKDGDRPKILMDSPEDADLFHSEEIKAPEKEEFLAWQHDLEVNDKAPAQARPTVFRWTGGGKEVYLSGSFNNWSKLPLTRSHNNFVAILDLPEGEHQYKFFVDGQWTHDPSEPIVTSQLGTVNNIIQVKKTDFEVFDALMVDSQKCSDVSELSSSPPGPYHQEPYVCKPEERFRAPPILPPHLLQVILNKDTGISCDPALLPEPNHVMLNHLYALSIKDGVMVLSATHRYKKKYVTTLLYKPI
Receptor-interacting serine/threonine-protein kinase 2, sequence (O43353 whole entry): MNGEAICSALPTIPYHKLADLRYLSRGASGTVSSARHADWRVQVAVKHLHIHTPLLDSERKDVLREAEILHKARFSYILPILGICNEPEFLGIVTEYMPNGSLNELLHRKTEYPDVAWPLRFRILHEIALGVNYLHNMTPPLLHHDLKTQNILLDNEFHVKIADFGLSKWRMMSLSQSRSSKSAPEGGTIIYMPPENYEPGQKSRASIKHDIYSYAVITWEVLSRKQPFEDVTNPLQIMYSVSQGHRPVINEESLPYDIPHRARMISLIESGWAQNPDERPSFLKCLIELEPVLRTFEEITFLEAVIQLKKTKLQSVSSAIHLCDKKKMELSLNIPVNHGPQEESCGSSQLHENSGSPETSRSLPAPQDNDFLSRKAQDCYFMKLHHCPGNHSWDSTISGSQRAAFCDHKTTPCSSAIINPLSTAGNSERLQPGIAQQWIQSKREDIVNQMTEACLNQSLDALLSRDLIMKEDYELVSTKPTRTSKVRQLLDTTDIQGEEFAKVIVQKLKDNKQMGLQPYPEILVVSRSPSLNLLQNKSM
LIM domain kinase 1, sequence (P53667 whole entry, the tested form may be a part): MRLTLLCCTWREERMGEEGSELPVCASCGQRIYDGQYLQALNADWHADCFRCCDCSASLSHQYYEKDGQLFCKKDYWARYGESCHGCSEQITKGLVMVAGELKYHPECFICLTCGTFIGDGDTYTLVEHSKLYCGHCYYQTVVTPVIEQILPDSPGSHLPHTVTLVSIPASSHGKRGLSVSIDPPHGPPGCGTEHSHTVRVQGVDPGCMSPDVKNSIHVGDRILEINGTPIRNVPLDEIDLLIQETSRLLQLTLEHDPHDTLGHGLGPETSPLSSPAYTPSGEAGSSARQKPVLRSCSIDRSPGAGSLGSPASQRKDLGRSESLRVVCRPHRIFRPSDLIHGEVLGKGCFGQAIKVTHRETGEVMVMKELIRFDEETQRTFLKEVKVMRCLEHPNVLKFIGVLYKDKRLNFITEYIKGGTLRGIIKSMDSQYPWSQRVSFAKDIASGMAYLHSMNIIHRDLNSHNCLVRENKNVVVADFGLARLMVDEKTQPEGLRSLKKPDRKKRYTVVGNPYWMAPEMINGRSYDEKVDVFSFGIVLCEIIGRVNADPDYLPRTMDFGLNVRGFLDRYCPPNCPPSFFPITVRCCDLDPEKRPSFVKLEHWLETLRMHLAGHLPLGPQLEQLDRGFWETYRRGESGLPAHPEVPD
Serine/threonine-protein kinase/endoribonuclease IRE1, sequence (O75460 whole entry): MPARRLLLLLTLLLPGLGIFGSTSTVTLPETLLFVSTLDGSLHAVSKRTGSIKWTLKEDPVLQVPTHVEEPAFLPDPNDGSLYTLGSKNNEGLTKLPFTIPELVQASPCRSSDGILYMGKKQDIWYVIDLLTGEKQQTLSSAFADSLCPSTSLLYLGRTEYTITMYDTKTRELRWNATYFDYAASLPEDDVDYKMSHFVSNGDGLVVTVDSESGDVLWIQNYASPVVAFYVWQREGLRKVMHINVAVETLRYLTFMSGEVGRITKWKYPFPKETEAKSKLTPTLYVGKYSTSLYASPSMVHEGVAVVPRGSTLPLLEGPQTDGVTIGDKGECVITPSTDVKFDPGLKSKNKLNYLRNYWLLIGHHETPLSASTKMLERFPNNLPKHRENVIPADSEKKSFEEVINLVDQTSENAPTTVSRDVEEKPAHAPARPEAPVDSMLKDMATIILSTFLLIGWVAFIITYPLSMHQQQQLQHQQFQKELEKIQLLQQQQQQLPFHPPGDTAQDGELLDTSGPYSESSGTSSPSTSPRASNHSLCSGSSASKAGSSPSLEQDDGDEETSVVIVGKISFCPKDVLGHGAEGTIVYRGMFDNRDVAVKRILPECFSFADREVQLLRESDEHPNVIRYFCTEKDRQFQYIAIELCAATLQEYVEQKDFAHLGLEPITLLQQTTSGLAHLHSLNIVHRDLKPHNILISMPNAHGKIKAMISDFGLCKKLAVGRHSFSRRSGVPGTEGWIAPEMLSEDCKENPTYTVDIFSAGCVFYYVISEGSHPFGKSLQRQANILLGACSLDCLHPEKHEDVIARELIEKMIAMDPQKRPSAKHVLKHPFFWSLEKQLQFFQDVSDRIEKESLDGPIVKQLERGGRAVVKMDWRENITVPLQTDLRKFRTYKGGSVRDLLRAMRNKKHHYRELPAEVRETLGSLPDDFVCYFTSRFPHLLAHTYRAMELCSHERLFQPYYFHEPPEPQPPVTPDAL
Tyrosine-protein kinase ABL2, sequence (P42684 whole entry): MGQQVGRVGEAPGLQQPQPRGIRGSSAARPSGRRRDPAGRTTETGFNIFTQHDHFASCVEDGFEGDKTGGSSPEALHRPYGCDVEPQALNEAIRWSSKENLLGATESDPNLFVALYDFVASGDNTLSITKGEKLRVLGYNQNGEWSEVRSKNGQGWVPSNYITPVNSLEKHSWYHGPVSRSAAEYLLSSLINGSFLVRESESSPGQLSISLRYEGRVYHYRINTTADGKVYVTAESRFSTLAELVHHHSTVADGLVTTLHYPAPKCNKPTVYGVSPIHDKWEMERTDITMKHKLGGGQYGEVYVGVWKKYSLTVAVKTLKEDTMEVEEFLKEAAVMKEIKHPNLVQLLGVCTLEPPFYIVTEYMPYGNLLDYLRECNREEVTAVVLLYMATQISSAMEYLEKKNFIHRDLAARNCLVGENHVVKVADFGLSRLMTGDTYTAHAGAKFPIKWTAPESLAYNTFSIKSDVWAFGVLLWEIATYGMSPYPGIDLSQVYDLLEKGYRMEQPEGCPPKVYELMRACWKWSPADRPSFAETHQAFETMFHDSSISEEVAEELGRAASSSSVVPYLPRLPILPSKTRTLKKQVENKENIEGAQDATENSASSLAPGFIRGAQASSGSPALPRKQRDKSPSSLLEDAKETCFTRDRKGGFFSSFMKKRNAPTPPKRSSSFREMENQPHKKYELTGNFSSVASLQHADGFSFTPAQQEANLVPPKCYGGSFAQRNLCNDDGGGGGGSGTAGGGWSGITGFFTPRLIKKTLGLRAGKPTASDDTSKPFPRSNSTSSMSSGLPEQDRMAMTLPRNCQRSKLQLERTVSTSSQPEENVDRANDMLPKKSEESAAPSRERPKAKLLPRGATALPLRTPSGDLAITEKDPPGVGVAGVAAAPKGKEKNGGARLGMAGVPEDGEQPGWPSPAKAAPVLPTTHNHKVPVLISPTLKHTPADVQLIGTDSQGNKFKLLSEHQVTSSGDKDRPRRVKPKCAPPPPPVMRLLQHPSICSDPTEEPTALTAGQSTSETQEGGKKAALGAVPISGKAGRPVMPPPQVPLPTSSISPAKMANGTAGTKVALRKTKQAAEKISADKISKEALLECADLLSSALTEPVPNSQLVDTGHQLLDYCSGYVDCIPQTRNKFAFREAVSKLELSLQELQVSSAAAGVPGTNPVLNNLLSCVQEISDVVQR
5'-AMP-activated protein kinase subunit gamma-2, sequence (Q9UGJ0 whole entry): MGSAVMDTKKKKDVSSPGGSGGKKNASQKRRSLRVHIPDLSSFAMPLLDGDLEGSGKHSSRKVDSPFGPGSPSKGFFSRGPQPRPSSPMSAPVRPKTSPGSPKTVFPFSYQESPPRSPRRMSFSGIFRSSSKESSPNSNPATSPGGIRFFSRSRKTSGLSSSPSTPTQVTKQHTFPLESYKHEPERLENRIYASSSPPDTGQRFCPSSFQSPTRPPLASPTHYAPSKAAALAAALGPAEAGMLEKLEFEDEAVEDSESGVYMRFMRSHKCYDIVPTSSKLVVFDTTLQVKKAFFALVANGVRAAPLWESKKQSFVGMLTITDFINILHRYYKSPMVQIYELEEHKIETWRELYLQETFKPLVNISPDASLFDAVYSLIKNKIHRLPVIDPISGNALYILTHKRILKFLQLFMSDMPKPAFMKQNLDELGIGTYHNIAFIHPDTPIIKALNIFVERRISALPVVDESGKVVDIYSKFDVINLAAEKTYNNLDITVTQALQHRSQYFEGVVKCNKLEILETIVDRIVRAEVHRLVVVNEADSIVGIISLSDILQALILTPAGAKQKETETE
Tyrosine-protein kinase Fyn, sequence (P06241 whole entry): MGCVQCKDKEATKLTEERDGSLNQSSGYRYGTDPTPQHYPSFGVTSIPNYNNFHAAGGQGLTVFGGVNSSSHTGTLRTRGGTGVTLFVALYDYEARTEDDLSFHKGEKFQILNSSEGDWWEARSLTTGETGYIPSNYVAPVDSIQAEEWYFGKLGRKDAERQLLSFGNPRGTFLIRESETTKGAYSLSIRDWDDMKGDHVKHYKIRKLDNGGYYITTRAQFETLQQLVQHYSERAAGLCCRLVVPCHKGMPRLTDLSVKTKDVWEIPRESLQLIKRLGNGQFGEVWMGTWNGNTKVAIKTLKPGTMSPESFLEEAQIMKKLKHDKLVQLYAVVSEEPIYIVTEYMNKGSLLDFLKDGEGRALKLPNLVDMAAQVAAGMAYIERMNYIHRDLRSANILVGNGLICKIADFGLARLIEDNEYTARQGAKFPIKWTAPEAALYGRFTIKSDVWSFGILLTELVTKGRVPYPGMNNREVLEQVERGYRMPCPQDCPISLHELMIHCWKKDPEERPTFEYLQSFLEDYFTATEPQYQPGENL

For orientation: solubility means the dissolved amount per volume that the medium holds. A higher solubility goes with much dissolved substance. As a reminder, the efflux ratio is a quotient of directional permeabilities that is used to spot active efflux. Broadly, the AUC is concentration integrated over time. Take `COc1cc2c(Oc3ccc(NS(=O)(=O)c4cc(F)ccc4F)cc3F)ccnc2cc1OCCCN1CCN(C)CC1`: the “Kd(free)” value in data set [1] is 4.455 µM; in data set [2], 0.029 µM; in data set [3], 0.043 µM; in data set [4], 0.064 µM; at Aurora kinase B, greater than 0.069 µM; in data set [5] it was 0.071 µM. Besides, the “Kd(free)” value on LIM domain kinase 1 turned out to be 0.13 µM; in data set [6] it was 0.679 µM; in data set [7], 0.723 µM; in data set [8], 0.825 µM; in data set [9], 1.078 µM; in data set [10] it was 1.257 µM. Besides, the “Kd(free)” value was 1.86 µM at TGF-beta receptor type-2; 2.08 µM in data set [11]; greater than 2.514 µM in data set [12]; 3.418 µM in data set [13]; 4.396 µM in data set [14]; 4.445 µM on Focal adhesion kinase 1. The solubility at 24 h in data set [15] amounted to 68.8 µM (≈ 42.4 µg/mL). For the same compound, in [16], the efflux ratio at 2 h, 10 µM came out at 2.3. Moreover, the microsomal CLint at 5 µM in [17] is 143 µL/min/mg. For the same compound, the Stability is 96.3% in data set [18] and 108% in [19]. In addition, the AUC in [20] came to 1430 ng·h/mL. Besides, the C0 in data set [21] came to 310 ng/mL. Also, in data set [22], the half-life is 1120 min.

Regarding `COc1cc2c(Oc3ccc(NS(=O)(=O)c4c(F)cccc4F)cc3F)ccnc2cc1OCCCN1CCN(C)CC1`, the “Kd(free)” value in data set [1] amounted to 7.086 µM; in data set [2], 0.011 µM; in data set [3] it was 0.017 µM; in [4], 0.038 µM; on Aurora kinase B it was 0.034 µM; in data set [5] it was 0.016 µM. Also, the “Kd(free)” value on LIM domain kinase 1 came out at 0.093 µM; in [6], 0.304 µM; in data set [7], 0.243 µM; in data set [8], 1.871 µM; in [9] it was 2.296 µM; in [10], 2.279 µM. Also, the “Kd(free)” value on TGF-beta receptor type-2 was 7.385 µM; in [11], 1.367 µM; in data set [12], greater than 2.513 µM; in data set [13] it was 1.567 µM; in [14] it was 5.518 µM; at Focal adhesion kinase 1, 2.212 µM.

With `COc1cc2c(Oc3ccc(NS(=O)(=O)c4cc(F)ccc4F)cc3F)ccnc2cc1OCCCN1CCCC(C)C1` (configuration not stated), the solubility at 24 h in [15] is 18 µM (≈ 11.1 µg/mL). Moreover, the efflux ratio at 2 h, 10 µM in [16] was 6.6. Moreover, in [17], the microsomal CLint at 5 µM was found to be 19.1 µL/min/mg. In addition, the Stability is reported as 99.1% in [18] and 98.8% in data set [19]. The AUC in [20] was determined as 669 ng·h/mL. The C0 in [21] was determined as 216 ng/mL. Besides, the half-life in data set [22] is 510 min.
